The results in this text go back to ChEMBL document CHEMBL1126621 (J Med Chem, 1993).

The nature of test [1]: Relative affinity for delta and kappa opioid receptors of guinea pig brain homogenate. The note with it: Cavia porcellus.
The target of test [2] is Delta-type opioid receptor (Mus musculus, UniProt P32300). The test can be described thus: Inhibition of delta-selective antagonist binding to opioid receptor of mouse vas dferens. In outline: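 Mouse vas deferens at 500 mg tension in Mg-free Krebs, 37 °C, 95% O2/5% CO2. Field-stimulated with 2-ms supramaximal pulses; isometric contractions recorded. Cumulative concentration-response. At least 2 assays in duplicate.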
Delta-type opioid receptor, sequence (P32300 whole entry): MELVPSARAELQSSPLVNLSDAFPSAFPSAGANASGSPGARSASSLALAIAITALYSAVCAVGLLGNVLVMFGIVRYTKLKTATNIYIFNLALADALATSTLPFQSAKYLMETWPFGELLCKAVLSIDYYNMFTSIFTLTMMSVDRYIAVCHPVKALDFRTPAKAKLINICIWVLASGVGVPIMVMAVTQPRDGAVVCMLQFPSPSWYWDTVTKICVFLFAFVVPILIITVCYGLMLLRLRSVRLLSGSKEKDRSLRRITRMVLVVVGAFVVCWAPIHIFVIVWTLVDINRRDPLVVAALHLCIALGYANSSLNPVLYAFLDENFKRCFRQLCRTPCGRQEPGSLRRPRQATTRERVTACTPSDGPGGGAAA

Test [3] deals with T1, Kappa-type opioid receptor (Cavia porcellus, UniProt P41144). The test can be described thus: (§1) Inhibition of [3H]U-69593 binding to kappa opioid receptor of guinea pig brain homogenate. Put shortly: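 Adult male Hartley guinea pig whole-brain membranes in 50 mM Tris-HCl pH 7.4, preincubated 25 °C 30 min to strip endogenous peptides. Assay buffer: Tris with BSA, bestatin, bacitracin, captopril, PMSF. Ten concentrations over 800-fold range, duplicate tubes. 10 μM naltrexone defined nonspecific binding. 25 °C for 3 h, then PEI-treated GF/B filtration and scintillation counting. One/two-site nonlinear regression or logistic fit. ≥3 independent runs, mean ± SEM.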
T1 sequence (P41144 whole entry): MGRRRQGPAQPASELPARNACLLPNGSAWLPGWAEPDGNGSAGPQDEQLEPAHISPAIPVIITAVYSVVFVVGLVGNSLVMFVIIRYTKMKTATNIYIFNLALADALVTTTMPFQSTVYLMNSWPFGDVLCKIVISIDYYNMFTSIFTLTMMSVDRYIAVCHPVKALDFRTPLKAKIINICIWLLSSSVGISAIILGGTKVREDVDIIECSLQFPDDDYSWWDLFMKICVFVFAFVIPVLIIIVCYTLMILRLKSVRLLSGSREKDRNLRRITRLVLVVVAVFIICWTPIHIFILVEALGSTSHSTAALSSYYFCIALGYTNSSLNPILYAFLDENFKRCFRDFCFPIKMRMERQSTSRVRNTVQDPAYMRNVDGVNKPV

Test [4] has as its target Mu-type opioid receptor (Cavia porcellus, UniProt P97266). The test is described as follows: Inhibition of [3H]PL-17 binding to mu opioid receptor of guinea pig brain homogenate.
In test [5] the target is T1, Kappa-type opioid receptor. Described as §1. Put shortly:
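Adult male Hartley guinea pig whole-brain membranes in 50 mM Tris-HCl pH 7.4, preincubated 25 °C 30 min to strip endogenous peptides. Assay buffer: Tris with BSA, bestatin, bacitracin, captopril, PMSF. Radioligand: [3H]DPDPE 1.0 nM (δ) or [3H]U-69,593 0.75 nM (κ). Ten concentrations over 800-fold range, duplicate tubes. 10 μM naltrexone defined nonspecific binding. 25 °C for 3 h, then PEI-treated GF/B filtration and scintillation counting. One/two-site nonlinear regression or logistic fit. ≥3 independent runs, mean ± SEM.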
The source holds these as a separate data set.

Bridge positions count the residues as written; N and C are the ends. Square brackets hold non-standard residues; d marks the D form. Peptide text beside a SMILES is read from it. Pen = CC(C)(S)[C@H](N)C(=O)O Some results are limits rather than exact numbers.

Mu-type opioid receptor, sequence (P97266 whole entry): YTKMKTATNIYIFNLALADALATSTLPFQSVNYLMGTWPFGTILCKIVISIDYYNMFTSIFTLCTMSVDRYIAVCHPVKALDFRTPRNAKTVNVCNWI

Compound `CC[C@H](C)[C@H]1NC(=O)[C@H](CCCN=C(N)N)NC(=O)[C@@H](CCCN=C(N)N)NC(=O)[C@H](NC(=O)[C@H](Cc2ccccc2)NC(=O)CNC(=O)CNC(=O)[C@@H](N)Cc2ccc(O)cc2)C(C)(C)SSC[C@H](C(=O)O)NC(=O)[C@H]2CCCN2C(=O)[C@H](CCCN=C(N)N)NC1=O` showed a Selectivity in test [1] of 165.

In the case of `CC[C@H](C)[C@@H]1NC(=O)[C@H](CCCNC(=N)N)NC(=O)[C@H](CCCNC(=N)N)NC(=O)[C@@H](NC(=O)[C@H](Cc2ccccc2)NC(=O)CNC(=O)CNC(=O)[C@@H](N)Cc2ccccc2)CSSC[C@@H](C(N)=O)NC(=O)[C@@H]2CCCN2C(=O)[C@H](CCCNC(=N)N)NC1=O` (H-FGGFCRRIRPC-NH2; disulfide 5-11), the results for the IC50 in test [2], in test [3] and in test [4] were more than 3000 nM, 15.1 nM and 61.2 nM, respectively.

For `CC[C@H](C)[C@@H]1NC(=O)[C@H](CCCN=C(N)N)NC(=O)[C@H](CCCN=C(N)N)NC(=O)[C@@H](NC(=O)[C@H](Cc2ccccc2)NC(=O)CNC(=O)CNC(=O)[C@@H](N)Cc2ccc(O)cc2)CSSC[C@@H](C(=O)N[C@@H](CCCN=C(N)N)C(=O)N[C@@H](CCCCN)C(N)=O)NC1=O` (H-YGGFCRRICRK-NH2; disulfide 5-9), the IC50 (usually the concentration at which inhibition is half-maximal) in test [2] worked out at 6260 nM; in test [4] it was 5.81 nM; in test [5] it was 0.42 nM.

In the case of `CC[C@H](C)[C@@H]1NC(=O)[C@H](CCCN=C(N)N)NC(=O)[C@H](CCCN=C(N)N)NC(=O)[C@@H](NC(=O)[C@H](Cc2ccccc2)NC(=O)CNC(=O)[C@@H](C)NC(=O)[C@@H](N)Cc2ccc(O)cc2)CSSC[C@@H](C(N)=O)NC(=O)[C@@H]2CCCN2C(=O)[C@H](CCCN=C(N)N)NC1=O`, the IC50 was more than 6000 nM in test [2], 81.2 nM in test [3] and 9.69 nM in test [4].

In test [1], `CC[C@H](C)[C@H]1NC(=O)[C@H](CCCN=C(N)N)NC(=O)[C@@H](CCCN=C(N)N)NC(=O)[C@H](NC(=O)[C@H](Cc2ccccc2)NC(=O)CNC(=O)CNC(=O)[C@@H](N)Cc2ccc(O)cc2)CSSC[C@H](C(=O)N2CCC[C@@H]2C(=O)N[C@H](CCCCN)C(=O)O)NC1=O` yielded a Selectivity of 36.

In test [1], `CC[C@H](C)[C@H]1NC(=O)[C@H](CCCN=C(N)N)NC(=O)[C@@H](CCCN=C(N)N)NC(=O)[C@H](NC(=O)[C@H](Cc2ccccc2)NC(=O)CNC(=O)CNC(=O)[C@@H](N)Cc2ccc(O)cc2)CSSC[C@H](C(=O)O)NC(=O)[C@@H](CC(C)C)NC(=O)[C@H](CCCCN)NC(=O)C2CCCN2C(=O)[C@H](CCCN=C(N)N)NC1=O` (stereo in doubt) gave a Selectivity of 46.

Compound `CC[C@H](C)[C@H]1NC(=O)[C@H](CCCN=C(N)N)NC(=O)[C@@H](CCCN=C(N)N)NC(=O)[C@H](NC(=O)[C@H](Cc2ccccc2)NC(=O)CNC(=O)[C@@H](C)NC(=O)[C@@H](N)Cc2ccc(O)cc2)CSSC[C@H](C(=O)O)NC(=O)[C@H]2CCCN2C(=O)[C@H](CCCN=C(N)N)NC1=O` had a Selectivity in test [1] of 1.3.

As for `CC(C)C[C@H](NC(=O)[C@H](Cc1ccccc1)NC(=O)CNC(=O)CNC(=O)[C@@H](N)Cc1ccc(O)cc1)C(=O)N[C@@H](CCCN=C(N)N)C(=O)N[C@@H](CCCN=C(N)N)C(=O)N[C@@H]1CSSC[C@@H](C(=O)N[C@@H](CCCCN)C(=O)O)NC(=O)[C@@H](CCCCN)NC(=O)[C@@H]2CCCN2C(=O)[C@@H](CCCN=C(N)N)NC1=O`, the Selectivity in test [1] is 56.

In the case of `CC[C@H](C)[C@@H]1NC(=O)[C@H](CCCNC(=N)N)NC(=O)[C@H](CCCNC(=N)N)NC(=O)[C@@H](NC(=O)[C@H](Cc2ccccc2)NC(=O)CNC(=O)CNC(=O)[C@@H](N)Cc2ccc(O)cc2)CSSC[C@@H](C(N)=O)NC(=O)[C@H](CC(C)C)NC(=O)[C@H](CCCCN)NC(=O)[C@H]2CCCN2C(=O)[C@H](CCCNC(=N)N)NC1=O`, the figures for the IC50 in test [2], in test [3] and in test [4] were 4100 nM, 0.21 nM and 2.48 nM, respectively.

`CC[C@H](C)[C@@H]1NC(=O)[C@@H](CCCN=C(N)N)NC(=O)[C@H](CCCN=C(N)N)NC(=O)[C@H](NC(=O)[C@H](Cc2ccccc2)NC(=O)CNC(=O)CNC(=O)[C@@H](N)Cc2ccc(O)cc2)CSSC[C@H](C(=O)N[C@@H](CCCCN)C(=O)O)NC(=O)[C@@H](CCCN=C(N)N)NC1=O`: in test [1], the Selectivity came out at 139.

Regarding `CC[C@H](C)[C@@H]1NC(=O)[C@H](CCCNC(=N)N)NC(=O)[C@@H](NC(=O)[C@H](CC(C)C)NC(=O)[C@H](Cc2ccccc2)NC(=O)CNC(=O)CNC(=O)[C@@H](N)Cc2ccc(O)cc2)CSSC[C@@H](C(=O)N[C@@H](CCCCN)C(N)=O)NC(=O)[C@H](CCCNC(=N)N)NC1=O` (H-YGGFLCRIRCK-NH2; disulfide 6-10), the figures for the IC50 in test [2], in test [3] and in test [4] were 92.6 nM, 0.047 nM and 0.091 nM, respectively.

The compound `CC[C@H](C)[C@H]1NC(=O)[C@H](CCCN=C(N)N)NC(=O)[C@@H](CCCN=C(N)N)NC(=O)[C@H](NC(=O)[C@H](Cc2ccccc2)NC(=O)CNC(=O)CNC(=O)[C@@H](N)Cc2ccccc2)CSSC[C@H](C(=O)O)NC(=O)[C@H]2CCCN2C(=O)[C@H](CCCN=C(N)N)NC1=O` gave a Selectivity in test [1] of 26.

Regarding `CC[C@H](C)[C@@H]1NC(=O)[C@H](CCCN=C(N)N)NC(=O)[C@H](CCCN=C(N)N)NC(=O)[C@@H](NC(=O)[C@H](Cc2ccccc2)NC(=O)CNC(=O)CNC(=O)[C@@H](N)Cc2ccc(O)cc2)CSSC[C@@H](C(=O)N[C@@H](CCCCN)C(N)=O)NC(=O)[C@H](CCCN=C(N)N)NC1=O` (H-YGGFCRRIRCK-NH2; disulfide 5-10), the IC50 in test [2] is more than 3000 nM; in test [3] it was 0.593 nM; in test [4], 4.26 nM.

Take `CC[C@H](C)[C@@H]1NC(=O)[C@H](CCCN=C(N)N)NC(=O)[C@H](CCCN=C(N)N)NC(=O)[C@@H](NC(=O)[C@H](Cc2ccccc2)NC(=O)CNC(=O)CNC(=O)[C@@H](N)Cc2ccc(O)cc2)CSSC[C@@H](C(=O)N2CCC[C@H]2C(=O)N[C@@H](CCCCN)C(N)=O)NC1=O` (H-YGGFCRRICPK-NH2; disulfide 5-9): the IC50 in test [2] is more than 3000 nM; in test [3], 0.868 nM; in test [4] it was 6.43 nM.

With `CC(C)C[C@H](NC(=O)[C@H](Cc1ccccc1)NC(=O)CNC(=O)CNC(=O)[C@@H](N)Cc1ccc(O)cc1)C(=O)N[C@@H](CCCN=C(N)N)C(=O)N[C@@H](CCCN=C(N)N)C(=O)N[C@H]1CSSC[C@H](C(=O)O)NC(=O)[C@@H](CC(C)C)NC(=O)[C@H](CCCCN)NC(=O)[C@H]2CCCN2C(=O)[C@H](CCCN=C(N)N)NC1=O`, the Selectivity in test [1] is 55.

`CC(C)C[C@H](NC(=O)[C@H](Cc1ccccc1)NC(=O)CNC(=O)CNC(=O)[C@@H](N)Cc1ccc(O)cc1)C(=O)N[C@@H](CCCN=C(N)N)C(=O)N[C@@H](CCCN=C(N)N)C(=O)N[C@H]1CSSC[C@H](C(N)=O)NC(=O)[C@H](CC(C)C)NC(=O)[C@H](CCCCN)NC(=O)[C@@H]2CCCN2C(=O)[C@H](CCCN=C(N)N)NC1=O`: the IC50 in test [2] is 9.17 nM; in test [3], 0.035 nM; in test [4], 0.38 nM.

For the compound `CC[C@H](C)[C@H]1NC(=O)[C@H](CCCN=C(N)N)NC(=O)[C@@H](CCCN=C(N)N)NC(=O)[C@H](NC(=O)[C@H](Cc2ccccc2)NC(=O)CNC(=O)CNC(=O)[C@@H](N)Cc2ccc(O)cc2)CSSC[C@H](C(=O)N[C@H](CCCN=C(N)N)C(=O)N[C@H](CCCCN)C(=O)O)NC1=O`, the Selectivity in test [1] is 43.

`CC[C@H](C)[C@H]1NC(=O)[C@H](CCCN=C(N)N)NC(=O)[C@@H](NC(=O)[C@H](CC(C)C)NC(=O)[C@H](Cc2ccccc2)NC(=O)CNC(=O)CNC(=O)[C@@H](N)Cc2ccc(O)cc2)CSSC[C@@H](C(=O)N[C@@H](CCCCN)C(=O)O)NC(=O)[C@H](CCCN=C(N)N)NC1=O` registered a Selectivity in test [1] of 10.

For the compound `CC[C@H](C)[C@@H]1NC(=O)[C@H](CCCN=C(N)N)NC(=O)[C@H](CCCN=C(N)N)NC(=O)[C@@H](NC(=O)[C@H](Cc2ccccc2)NC(=O)CNC(=O)CNC(=O)[C@@H](N)Cc2ccc(O)cc2)C(C)(C)SSC[C@@H](C(N)=O)NC(=O)[C@@H]2CCCN2C(=O)[C@H](CCCN=C(N)N)NC1=O` (H-YGGF[Pen]RRIRPC-NH2; disulfide 5-11), the results for the IC50 in test [2], in test [3] and in test [4] were more than 6000 nM, 0.522 nM and 1.26 nM, respectively.

`CC(C)C[C@H](NC(=O)[C@H](Cc1ccccc1)NC(=O)CNC(=O)CNC(=O)[C@@H](N)Cc1ccc(O)cc1)C(=O)N[C@@H](CCCNC(=N)N)C(=O)N[C@@H](CCCNC(=N)N)C(=O)N[C@@H]1CSSC[C@H](C(=O)N[C@@H](CCCCN)C(N)=O)NC(=O)[C@H](CCCCN)NC(=O)[C@@H]2CCCN2C(=O)[C@H](CCCNC(=N)N)NC1=O`: the IC50 in test [2] was found to be 25.3 nM; in test [3], 0.116 nM; in test [4], 0.674 nM.
